The record followed here is the array DNA melting data of Ke et al. (doi:10.1101/2024.01.08.574731).

Series [1] in a line: folding enthalpy; higher = less favourable; fluorescence melt of hairpins on a sequencing array, two-state fit. To be noted: sodium 0.088 M. Summed up:
(§1)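 Two-state fits, bootstrapped, provided melting temperature and folding enthalpy from Cy3 fluorescence normalised to pre-quench Cy3 and to control constructs. Library hairpins with annealed Cy3 and quencher oligos were imaged on a sequenced MiSeq flow cell in 50 mM Na-HEPES pH 8.0, 25 mM NaCl, at 2.5 °C intervals up to 60 °C. Four replicates were combined with inverse-variance weighting. A 9.35 °C upward shift was applied to fitted temperatures to match UV melts.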

The nature of series [2]: melting temperature; fluorescence melt of hairpins on a sequencing array, two-state fit, raised by 9.35 °C to match UV melts. As to conditions: sodium 0.088 M. The procedure, abridged: as §1

Take GATCCAAAAGTGGATC ((((((....)))))): the folding enthalpy in series [1] was -27.5 kcal/mol. Besides, the Tm in series [2] came out at 43.9 °C.

As to GATCCAAAATTGGATC ((((((....)))))), the folding enthalpy in series [1] is -35.8 kcal/mol. Moreover, the Tm in series [2] amounted to 48.1 °C.

On to GATCCAAAGATGGATC ((((((....)))))), for which the folding enthalpy in series [1] was -26.4 kcal/mol. For the same sequence, in series [2], the Tm was 44.5 °C.

Turning to GATCCAAATTGGATC ((((((...)))))), the folding enthalpy in series [1] was -31.8 kcal/mol. Further, the Tm in series [2] was determined as 48.3 °C.

Regarding GATCCAACAATGGATC ((((((....)))))), the folding enthalpy in series [1] was -32.7 kcal/mol. In addition, in series [2], the Tm was found to be 47.1 °C.

On to GATCCAACGCTGGATC ((((((....)))))), for which, in series [1], the folding enthalpy was -38.3 kcal/mol. For the same sequence, the Tm in series [2] turned out to be 49.1 °C.

Consider GATCCAACGTGGATC ((((((...)))))), for which, in series [1], the folding enthalpy is -31.9 kcal/mol. For the same sequence, in series [2], the Tm is 49.2 °C.

On to GATCCAAGAATGGATC ((((((....)))))), for which, in series [1], the folding enthalpy is -30.2 kcal/mol. Besides, the Tm in series [2] is 46.7 °C.

With GATCCAAGACTGGATC ((((((....)))))), the folding enthalpy in series [1] is -28.2 kcal/mol. Also, the Tm in series [2] was determined as 47.4 °C.

Take GATCCAAGCGTGGATC ((((((....)))))): the folding enthalpy in series [1] is -35.7 kcal/mol. Besides, the Tm in series [2] came to 50.6 °C.

GATCCAAGGCTGGATC ((((((....)))))): the folding enthalpy in series [1] is -35.5 kcal/mol. The Tm in series [2] is 48.9 °C.

Turning to GATCCAAGTCTGGATC ((((((....)))))), the folding enthalpy in series [1] is -41.8 kcal/mol. In addition, the Tm in series [2] came to 49 °C.

For GATCCAATCCTGGATC ((((((....)))))), the folding enthalpy in series [1] is -37.7 kcal/mol. Further, the Tm in series [2] was found to be 49.2 °C.

Regarding GATCCAATCTTGGATC ((((((....)))))), the folding enthalpy in series [1] is -33 kcal/mol. The Tm in series [2] is 54.3 °C.

On to GATCCAATGATGGATC ((((((....)))))), for which the folding enthalpy in series [1] is -29.3 kcal/mol. In series [2], the Tm is 47.6 °C.

For GATCCAATGTGGATC ((((((...)))))), the folding enthalpy in series [1] is -32.5 kcal/mol. In addition, the Tm in series [2] is 50.8 °C.

Regarding GATCCAATTCTGGATC ((((((....)))))), in series [1], the folding enthalpy is -39.7 kcal/mol. Also, the Tm in series [2] worked out at 49.5 °C.

For GATCCAATTTGGATC ((((((...)))))), the folding enthalpy in series [1] was -39.8 kcal/mol. Further, the Tm in series [2] was 51.1 °C.

Consider GATCCAATTTTGGATC ((((((....)))))), for which the folding enthalpy in series [1] is -40.2 kcal/mol. For the same sequence, the Tm in series [2] was found to be 54 °C.

Regarding GATCCACACGTGGATC ((((((....)))))), the folding enthalpy in series [1] was -35.1 kcal/mol. Further, in series [2], the Tm was found to be 59 °C.

GATCCACACTTGGATC ((((((....)))))): the folding enthalpy in series [1] is -41.1 kcal/mol. Besides, the Tm in series [2] is 52.1 °C.

GATCCACATTGGATC ((((((...)))))): the folding enthalpy in series [1] was -25.2 kcal/mol. For the same sequence, the Tm in series [2] was determined as 52.2 °C.

Turning to GATCCACCAGTGGATC ((((((....)))))), the folding enthalpy in series [1] was -50.8 kcal/mol. For the same sequence, the Tm in series [2] worked out at 56.1 °C.

As for GATCCACCTTGGATC ((((((...)))))), the folding enthalpy in series [1] is -31.7 kcal/mol. Also, the Tm in series [2] was 51.2 °C.

Regarding GATCCACGATGGATC ((((((...)))))), the folding enthalpy in series [1] was -27 kcal/mol. For the same sequence, the Tm in series [2] came out at 48.6 °C.

With GATCCACGATTGGATC ((((((....)))))), the folding enthalpy in series [1] is -37 kcal/mol. Further, the Tm in series [2] stood at 48 °C.

On to GATCCACGCATGGATC ((((((....)))))), for which the folding enthalpy in series [1] was -32.1 kcal/mol. In addition, the Tm in series [2] amounted to 52.8 °C.

As for GATCCACGGATGGATC ((((((....)))))), the folding enthalpy in series [1] is -32.4 kcal/mol. For the same sequence, the Tm in series [2] was 48.6 °C.

Take GATCCACGTTGGATC ((((((...)))))): the folding enthalpy in series [1] is -29.7 kcal/mol. The Tm in series [2] is 50.6 °C.

On to GATCCACTCTTGGATC ((((((....)))))), for which the folding enthalpy in series [1] is -35.1 kcal/mol. For the same sequence, the Tm in series [2] was 51 °C.

As to GATCCACTGCTGGATC ((((((....)))))), the folding enthalpy in series [1] is -41.4 kcal/mol. Further, in series [2], the Tm was 50.4 °C.

For the sequence GATCCACTGGTGGATC ((((((....)))))), in series [1], the folding enthalpy was -39.4 kcal/mol. Also, the Tm in series [2] stood at 59.1 °C.

Take GATCCACTTATGGATC ((((((....)))))): in series [1], the folding enthalpy is -42.9 kcal/mol. Further, the Tm in series [2] was 50.8 °C.

GATCCACTTCTGGATC ((((((....)))))): in series [1], the folding enthalpy is -34.8 kcal/mol. The Tm in series [2] was 50.2 °C.

For GATCCACTTTGGATC ((((((...)))))), the folding enthalpy in series [1] is -33.3 kcal/mol. Also, the Tm in series [2] came out at 53.1 °C.

With GATCCAGACATGGATC ((((((....)))))), the folding enthalpy in series [1] is -39.9 kcal/mol. The Tm in series [2] amounted to 58 °C.

As to GATCCAGACGTGGATC ((((((....)))))), in series [1], the folding enthalpy is -45.1 kcal/mol. Moreover, the Tm in series [2] came out at 53.2 °C.

On to GATCCAGAGATGGATC ((((((....)))))), for which, in series [1], the folding enthalpy is -34.5 kcal/mol. The Tm in series [2] was 52.3 °C.
